Assay results taken from publication PMC3101112 (Cancer Management and Research, 2011).

Experiments:
EPHB4 = EPHB4 (Homo sapiens, UniProt P54760); settings: read-out: Cell-Based Target Inhibition Assays IC50, pEphB4 Y590/Y596; HEK293-Clone 25; stable over-expression of EphB4
EPHB2 = EPHB2 (Homo sapiens, UniProt P29323); experiment: Biochemical inhibition profile, EPHB2; settings: read-out: Biochemical Inhibition Profile IC50, EPHB2
[1] = tested on: pFLT3, pcKIT, pS6 in AML blasts; experiment: Flow cytometry of phosphoproteins in AML blasts of patients; format: in vivo, human; settings: after multiple dosing 50 mg/day; at least three patients (B, C, and E)
Summary of the method: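 Patient blood or marrow samples reached a central lab within 48 h. […] Peripheral CD34+CD11− cells were gated on a 3-laser FACSCanto II. Sampling was predose, day 1, 8, 15 and end of study. Read-out was MEFL.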

FLT4 = FLT4 (Homo sapiens, UniProt P35916); experiment: Biochemical inhibition profile, FLT4; settings: read-out: Biochemical Inhibition Profile IC50, FLT4
EPHA7 = EPHA7 (Homo sapiens, UniProt Q15375); experiment: Biochemical inhibition profile, EPHA7; settings: read-out: Biochemical Inhibition Profile IC50, EPHA7
[2] = tested on: MV4-11 cells containing the FLT3-ITD mutation; settings: animals; cited from earlier work
p70S6K = p70S6K (Homo sapiens, UniProt P23443); experiment: Biochemical inhibition profile, p70S6K; settings: at 20 μM
p70S6K, sequence (P23443 whole entry): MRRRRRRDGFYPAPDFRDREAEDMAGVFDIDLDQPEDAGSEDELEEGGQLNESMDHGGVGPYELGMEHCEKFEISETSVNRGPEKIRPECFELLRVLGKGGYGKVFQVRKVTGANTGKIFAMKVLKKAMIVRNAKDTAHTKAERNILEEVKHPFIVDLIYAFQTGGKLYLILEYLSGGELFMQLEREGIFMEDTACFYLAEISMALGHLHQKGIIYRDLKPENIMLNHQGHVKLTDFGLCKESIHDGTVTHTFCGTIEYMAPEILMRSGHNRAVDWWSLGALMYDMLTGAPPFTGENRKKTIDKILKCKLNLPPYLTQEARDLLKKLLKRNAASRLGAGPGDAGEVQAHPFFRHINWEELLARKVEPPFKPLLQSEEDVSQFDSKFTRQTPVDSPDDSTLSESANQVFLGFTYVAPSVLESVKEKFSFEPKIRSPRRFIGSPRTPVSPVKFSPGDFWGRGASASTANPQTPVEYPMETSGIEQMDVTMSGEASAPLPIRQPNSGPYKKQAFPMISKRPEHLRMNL

VEGF-R1 = VEGF-R1 (Homo sapiens, UniProt P17948); experiment: Biochemical inhibition profile, VEGF-R1; settings: read-out: Biochemical Inhibition Profile IC50, VEGF-R1
VEGF-R1, sequence (P17948 27-1338): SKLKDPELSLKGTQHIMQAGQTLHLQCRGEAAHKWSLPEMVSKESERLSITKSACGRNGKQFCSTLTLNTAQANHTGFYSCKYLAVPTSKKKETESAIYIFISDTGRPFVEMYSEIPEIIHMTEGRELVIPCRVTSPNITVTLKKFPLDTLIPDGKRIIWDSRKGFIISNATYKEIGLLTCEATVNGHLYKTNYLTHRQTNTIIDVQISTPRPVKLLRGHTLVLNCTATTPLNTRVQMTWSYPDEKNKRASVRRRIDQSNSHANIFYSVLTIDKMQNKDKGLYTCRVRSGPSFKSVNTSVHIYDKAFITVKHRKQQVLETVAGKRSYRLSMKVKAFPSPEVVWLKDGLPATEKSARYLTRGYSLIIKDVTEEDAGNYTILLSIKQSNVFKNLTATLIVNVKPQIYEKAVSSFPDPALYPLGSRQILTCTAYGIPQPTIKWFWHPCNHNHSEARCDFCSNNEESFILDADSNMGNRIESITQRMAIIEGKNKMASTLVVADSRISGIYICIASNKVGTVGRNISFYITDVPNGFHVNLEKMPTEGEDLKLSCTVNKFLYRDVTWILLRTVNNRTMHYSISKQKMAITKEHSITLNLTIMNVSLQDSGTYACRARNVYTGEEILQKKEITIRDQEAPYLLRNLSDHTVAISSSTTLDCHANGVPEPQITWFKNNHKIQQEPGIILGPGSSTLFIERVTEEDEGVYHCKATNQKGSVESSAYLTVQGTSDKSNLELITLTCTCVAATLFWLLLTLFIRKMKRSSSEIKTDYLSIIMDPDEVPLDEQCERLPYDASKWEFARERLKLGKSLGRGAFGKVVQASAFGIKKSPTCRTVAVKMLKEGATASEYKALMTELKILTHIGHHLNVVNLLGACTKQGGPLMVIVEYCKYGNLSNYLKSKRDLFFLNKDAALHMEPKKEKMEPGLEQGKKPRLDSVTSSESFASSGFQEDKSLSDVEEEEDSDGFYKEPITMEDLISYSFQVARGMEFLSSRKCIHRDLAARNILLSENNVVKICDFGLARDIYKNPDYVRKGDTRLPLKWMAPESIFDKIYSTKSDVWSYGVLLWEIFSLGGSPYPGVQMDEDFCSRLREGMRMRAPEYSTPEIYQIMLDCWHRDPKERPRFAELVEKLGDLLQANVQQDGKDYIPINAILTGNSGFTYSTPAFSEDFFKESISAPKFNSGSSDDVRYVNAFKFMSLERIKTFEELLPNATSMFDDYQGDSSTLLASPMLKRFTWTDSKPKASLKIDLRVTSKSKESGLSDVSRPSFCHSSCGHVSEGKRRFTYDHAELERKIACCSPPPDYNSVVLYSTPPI

FLT3 = FLT3 (Homo sapiens, UniProt P36888); experiment: Biochemical inhibition profile, FLT3; settings: read-out: Biochemical Inhibition Profile IC50, FLT3
EPHB1 = EPHB1 (Homo sapiens, UniProt P54762); experiment: Biochemical inhibition profile, EPHB1; settings: read-out: Biochemical Inhibition Profile IC50, EPHB1
MV4-11 = experiment: cells; format: cell-based; settings: read-out: Cell-Based Antiproliferation Assay IC50; MV4-11; constitutively active (FLT3 ITD Mutation D835)
[3] = also reversible lymphoid necrosis of Peyer's patches, skin depigmentation or whitening of the hair; cited from earlier work
Adverse events = format: in vivo, human
Summary of the method: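 Five relapsed AML patients took test compound 50 mg/day as a once-daily oral capsule after an ~8 h fast, with breakfast at least 60 min later. A single-dose visit came first, then multidose treatment for four weeks (two weeks after amendment). Adverse events were graded by CTCAE v3.0. Dose-limiting toxicity definitions covered Grade ≥3 nonhematological events and Grade 3/4 QTc or blood-pressure changes.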

TIE2 = TIE2 (Homo sapiens, UniProt Q02763); experiment: Cell-based target inhibition assay, CHO - Clone113, pTIE2; settings: read-out: Cell-Based Target Inhibition Assays IC50, pTIE2 pY99, stable over-expression of TIE2
RET = RET (Homo sapiens, UniProt P07949); experiment: Biochemical inhibition profile, RET; settings: read-out: Biochemical Inhibition Profile IC50, RET
[4] = tested on: CYP3A4, CYP2D6, and CYP2C9; experiment: Drug-drug interaction cocktail; format: in vivo, human; settings: AML patients, cocktail before and after multiple doses of 50 mg/day
Summary of the method: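 The probe cocktail was midazolam 0.2 mg (CYP3A4), dextromethorphan 30 mg (CYP2D6) and tolbutamide 500 mg (CYP2C9), given after a two-hour fast. It was dosed ~7 days before the single test-compound dose and again after two or four weeks of daily 50 mg oral test compound. Probe plasma concentration–time profiles were compared before and after treatment.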

EPHA4 = EPHA4 (Homo sapiens, UniProt P54764); experiment: Biochemical inhibition profile, EPHA4; settings: read-out: Biochemical Inhibition Profile IC50, EPHA4
EPHA4, sequence (P54764 20-986): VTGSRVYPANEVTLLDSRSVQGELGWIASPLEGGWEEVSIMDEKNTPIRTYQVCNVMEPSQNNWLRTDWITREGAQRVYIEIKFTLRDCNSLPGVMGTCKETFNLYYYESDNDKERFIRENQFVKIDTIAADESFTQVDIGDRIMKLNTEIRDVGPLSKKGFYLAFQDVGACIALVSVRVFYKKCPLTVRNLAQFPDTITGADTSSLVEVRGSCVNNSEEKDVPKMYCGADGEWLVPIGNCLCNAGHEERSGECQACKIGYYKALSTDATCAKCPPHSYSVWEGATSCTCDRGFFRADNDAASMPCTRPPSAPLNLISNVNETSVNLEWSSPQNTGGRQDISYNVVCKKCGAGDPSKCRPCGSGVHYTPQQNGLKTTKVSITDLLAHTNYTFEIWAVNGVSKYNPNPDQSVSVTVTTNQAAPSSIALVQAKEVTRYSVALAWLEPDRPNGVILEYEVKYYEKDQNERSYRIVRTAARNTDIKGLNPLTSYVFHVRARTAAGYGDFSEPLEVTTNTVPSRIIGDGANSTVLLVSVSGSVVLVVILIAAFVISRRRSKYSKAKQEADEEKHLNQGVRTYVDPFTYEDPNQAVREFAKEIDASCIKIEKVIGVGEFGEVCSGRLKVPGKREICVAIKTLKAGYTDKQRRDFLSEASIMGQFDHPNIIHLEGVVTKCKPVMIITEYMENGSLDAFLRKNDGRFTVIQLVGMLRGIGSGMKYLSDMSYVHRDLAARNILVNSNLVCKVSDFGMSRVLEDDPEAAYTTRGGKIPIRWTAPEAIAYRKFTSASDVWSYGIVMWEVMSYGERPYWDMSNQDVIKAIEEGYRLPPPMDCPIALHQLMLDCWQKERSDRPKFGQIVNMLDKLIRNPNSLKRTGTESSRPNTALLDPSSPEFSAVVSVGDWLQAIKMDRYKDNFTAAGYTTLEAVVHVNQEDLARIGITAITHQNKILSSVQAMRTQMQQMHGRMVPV

cKIT = cKIT (Homo sapiens, UniProt P10721); experiment: Biochemical inhibition profile, cKIT; settings: read-out: Biochemical Inhibition Profile IC50, cKIT
RAF = experiment: Biochemical inhibition profile, RAF; parameters: species or system Human; settings: read-out: Biochemical Inhibition Profile IC50, RAF
EPHA5 = EPHA5 (Homo sapiens, UniProt P54756); experiment: Biochemical inhibition profile, EPHA5; settings: read-out: Biochemical Inhibition Profile IC50, EPHA5
pERK T202Y204 in HUVEC = experiment: Cell-based target inhibition assay, HUVEC, VEGF, pERK; parameters: species or system human; settings: read-out: Cell-Based Target Inhibition Assays IC50, pERK T202Y204, activator VEGF
[5] = Maximum CTC grade 1, n = 5 patients, regardless of causality
[6] = Maximum CTC grade 2, n = 5 patients, regardless of causality
[7] = Maximum CTC grade 3, n = 5 patients, regardless of causality
[8] = Maximum CTC grade 4, n = 5 patients, regardless of causality

EPHB4, sequence (P54760 16-987): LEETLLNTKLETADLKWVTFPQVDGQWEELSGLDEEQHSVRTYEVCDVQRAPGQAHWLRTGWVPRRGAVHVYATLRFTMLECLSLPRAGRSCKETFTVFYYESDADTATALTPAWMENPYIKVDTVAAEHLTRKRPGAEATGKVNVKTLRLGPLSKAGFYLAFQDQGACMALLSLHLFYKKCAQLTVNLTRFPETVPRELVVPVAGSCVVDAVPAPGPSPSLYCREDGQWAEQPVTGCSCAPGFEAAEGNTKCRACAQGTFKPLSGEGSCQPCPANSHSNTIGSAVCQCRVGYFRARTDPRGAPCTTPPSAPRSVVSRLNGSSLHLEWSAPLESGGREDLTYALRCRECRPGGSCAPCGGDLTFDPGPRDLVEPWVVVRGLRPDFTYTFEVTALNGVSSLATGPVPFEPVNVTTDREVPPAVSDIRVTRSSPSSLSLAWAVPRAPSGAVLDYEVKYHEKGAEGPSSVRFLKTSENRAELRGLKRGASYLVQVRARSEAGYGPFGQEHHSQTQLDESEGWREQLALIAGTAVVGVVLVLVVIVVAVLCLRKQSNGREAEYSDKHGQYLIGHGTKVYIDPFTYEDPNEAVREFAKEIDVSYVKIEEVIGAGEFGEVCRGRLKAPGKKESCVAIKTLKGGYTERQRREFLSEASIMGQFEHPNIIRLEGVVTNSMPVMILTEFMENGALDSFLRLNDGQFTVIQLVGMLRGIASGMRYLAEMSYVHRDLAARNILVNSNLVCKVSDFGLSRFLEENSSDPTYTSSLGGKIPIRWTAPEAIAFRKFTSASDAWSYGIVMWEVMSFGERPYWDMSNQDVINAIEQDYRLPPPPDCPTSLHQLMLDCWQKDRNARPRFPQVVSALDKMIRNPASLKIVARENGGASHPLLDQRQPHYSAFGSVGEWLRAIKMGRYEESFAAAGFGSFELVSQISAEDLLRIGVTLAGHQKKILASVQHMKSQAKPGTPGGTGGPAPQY
EPHB2, sequence (P29323 19-1055): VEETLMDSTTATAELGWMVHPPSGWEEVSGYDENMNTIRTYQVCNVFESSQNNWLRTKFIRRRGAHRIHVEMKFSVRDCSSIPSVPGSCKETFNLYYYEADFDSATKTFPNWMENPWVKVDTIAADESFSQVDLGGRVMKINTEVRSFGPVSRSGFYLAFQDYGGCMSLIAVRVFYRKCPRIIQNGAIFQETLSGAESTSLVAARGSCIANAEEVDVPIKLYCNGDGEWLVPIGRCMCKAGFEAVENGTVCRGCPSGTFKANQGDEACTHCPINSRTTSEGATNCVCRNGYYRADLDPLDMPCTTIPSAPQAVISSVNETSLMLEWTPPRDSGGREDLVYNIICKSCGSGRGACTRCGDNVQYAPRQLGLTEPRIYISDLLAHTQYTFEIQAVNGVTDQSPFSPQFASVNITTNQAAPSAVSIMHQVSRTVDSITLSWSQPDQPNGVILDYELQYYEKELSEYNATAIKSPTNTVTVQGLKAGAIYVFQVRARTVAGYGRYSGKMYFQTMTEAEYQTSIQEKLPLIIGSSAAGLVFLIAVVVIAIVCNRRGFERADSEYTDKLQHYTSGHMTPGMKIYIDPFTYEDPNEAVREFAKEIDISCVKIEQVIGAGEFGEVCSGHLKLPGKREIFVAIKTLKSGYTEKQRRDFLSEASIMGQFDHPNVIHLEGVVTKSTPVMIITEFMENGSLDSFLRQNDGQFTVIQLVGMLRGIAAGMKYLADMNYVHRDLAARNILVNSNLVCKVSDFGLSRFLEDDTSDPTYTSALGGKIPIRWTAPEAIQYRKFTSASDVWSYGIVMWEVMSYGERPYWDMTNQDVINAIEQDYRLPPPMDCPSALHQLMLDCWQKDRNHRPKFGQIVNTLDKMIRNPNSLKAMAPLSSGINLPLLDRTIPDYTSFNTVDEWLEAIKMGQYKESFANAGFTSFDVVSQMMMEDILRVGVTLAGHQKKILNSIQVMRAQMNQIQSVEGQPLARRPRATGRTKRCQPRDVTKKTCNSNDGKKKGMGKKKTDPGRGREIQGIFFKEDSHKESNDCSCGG

Cc1cc(-c2ccn3c(-c4ccc(CC(=O)Nc5cccc(C(F)(F)F)c5)c(F)c4)cnc3c2)ccn1 [LY2457546]
IC50 (EPHB4): 9.1 nM | IC50 (EPHB2): 45.7 nM | Expression of pFLT3 and pcKIT [1]: reduced expression | IC50 (FLT4): 1.56 nM | IC50 (EPHA7): 221 nM | Potency relative to sunitinib in controlling leukemia growth [2]: 10 fold | p70S6K percent inhibition at 20 μM (p70S6K): 75.9% | IC50 (VEGF-R1): 30.6 nM | IC50 (FLT3): 5.1 nM | IC50 (EPHB1): 21.4 nM | IC50 (MV4-11): 0.339 nM | Toxicities in preclinical toxicology studies [3]: reversible bone marrow toxicity, minimal liver inflammation, reversible physeal dysplasia | Chapped lips, number of patients (Adverse events; [5]): 1 | Constipation, number of patients (Adverse events; [5]): 1 | Cough, number of patients (Adverse events; [5]): 1 | Diarrhea, number of patients (Adverse events; [5]): 2 | Epistaxis, number of patients (Adverse events; [5]): 1 | Facial swelling, number of patients (Adverse events; [5]): 1 | Fatigue, number of patients (Adverse events; [5]): 1 | Headache, number of patients (Adverse events; [5]): 3 | Hemangioma of liver, number of patients (Adverse events; [5]): 1 | Hematoma, number of patients (Adverse events; [5]): 1 | Hematuria, number of patients (Adverse events; [5]): 1 | Hemorrhoids, number of patients (Adverse events; [5]): 1 | Hepatomegaly, number of patients (Adverse events; [5]): 1 | Hyperhidrosis, number of patients (Adverse events; [5]): 1 | Hypokalemia, number of patients (Adverse events; [5]): 3 | Inguinal hernia, number of patients (Adverse events; [5]): 1 | Musculoskeletal pain, number of patients (Adverse events; [5]): 1 | Nausea, number of patients (Adverse events; [5]): 1 | Nephrolithiasis, number of patients (Adverse events; [5]): 1 | Oropharyngeal pain, number of patients (Adverse events; [5]): 1 | Osteoporosis, number of patients (Adverse events; [5]): 1 | Peripheral edema, number of patients (Adverse events; [5]): 1 | Petechiae, number of patients (Adverse events; [5]): 3 | Splenomegaly, number of patients (Adverse events; [5]): 1 | Ulcerative colitis, number of patients (Adverse events; [5]): 1 | Vertigo, number of patients (Adverse events; [5]): 1 | Anxiety, number of patients (Adverse events; [6]): 2 | Asthma, number of patients (Adverse events; [6]): 1 | Back pain, number of patients (Adverse events; [6]): 1 | Bladder spasm, number of patients (Adverse events; [6]): 1 | Constipation, number of patients (Adverse events; [6]): 1 | Epistaxis, number of patients (Adverse events; [6]): 2 | Gingival hyperplasia, number of patients (Adverse events; [6]): 1 | Hemorrhoids, number of patients (Adverse events; [6]): 1 | Hypertension, number of patients (Adverse events; [6]): 2 | Insomnia, number of patients (Adverse events; [6]): 1 | Keratoconjunctivitis sicca, number of patients (Adverse events; [6]): 1 | Stomatitis, number of patients (Adverse events; [6]): 1 | Urticaria, number of patients (Adverse events; [6]): 1 | Anal abscess, number of patients (Adverse events; [7]): 1 | Asthenia (muscle weakness), number of patients (Adverse events; [7]): 1 | Breast cellulitis, number of patients (Adverse events; [7]): 1 | Catheter-related infection, number of patients (Adverse events; [7]): 1 | Febrile neutropenia, number of patients (Adverse events; [7]): 2 | Fungal sepsis, number of patients (Adverse events; [7]): 1 | Hypotension, number of patients (Adverse events; [7]): 1 | Neutropenic sepsis, number of patients (Adverse events; [7]): 1 | Hemorrhage, number of patients (Adverse events; [8]): 1 | Hypophosphatemia, number of patients (Adverse events; [8]): 1 | Adverse events that were Grade 1 or 2 (Adverse events; five patients, 50 mg/day orally): 81% | Dose-limiting toxicity (Adverse events; one patient (C) of five, 50 mg/day orally): generalized muscle weakness (Grade 3) | IC50 (TIE2): 166 nM | IC50 (RET): 4.19 nM | Drug-drug interactions with midazolam, tolbutamide, and dextromethorphan [4]: No consistent drug–drug interactions | IC50 (EPHA4): 157 nM | IC50 (cKIT): 73.8 nM | IC50 (RAF): 264 nM | IC50 (EPHA5): 10.7 nM | IC50 (pERK T202Y204 in HUVEC): 2.05 nM
